Rows were chosen to be rich in hits. Some 2.8% of all compounds tested hit in one or more screens of this group.
NPY1 pot ag – potentiators or agonists of human neuropeptide Y receptor Y1 | P25929 | NPY-Y1 expressing cells, potentiator/agonist activation | activation, % at 3.6 µM | 220,000 tested, 0.37% active; in the data active means activation above about 33%, passing the limit was not always enough;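 further: cells stimulated with NPY at EC10 then isoproterenol at EC100; 0% = low agonist plus stimulus and 100% = saturating agonist plus stimulus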
Target sequence (P25929 whole entry, looked up): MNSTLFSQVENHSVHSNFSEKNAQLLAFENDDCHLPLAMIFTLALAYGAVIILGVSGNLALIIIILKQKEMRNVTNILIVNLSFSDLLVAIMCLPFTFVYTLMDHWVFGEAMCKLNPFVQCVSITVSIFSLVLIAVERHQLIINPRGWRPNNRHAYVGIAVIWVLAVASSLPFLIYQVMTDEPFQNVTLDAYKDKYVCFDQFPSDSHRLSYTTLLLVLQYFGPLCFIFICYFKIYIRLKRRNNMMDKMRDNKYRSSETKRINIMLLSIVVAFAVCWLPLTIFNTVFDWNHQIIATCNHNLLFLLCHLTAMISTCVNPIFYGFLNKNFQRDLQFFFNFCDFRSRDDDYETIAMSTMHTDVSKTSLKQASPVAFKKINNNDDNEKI
NPY2 pot ag – potentiates or activates human NPY-Y2 receptor; P49146; cells expressing NPY-Y2, potentiator/agonist read-out; activation, % at 3.6 µM; 220,000 tested, 0.45% active; AID 1359; in the data active means activation above about 27%;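 further: cells stimulated with NPY near EC25 plus isoproterenol at EC100; 0% = vehicle plus submaximal agonist and 100% = vehicle plus saturating agonist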
NPY-Y2 antag – blocks the human neuropeptide Y Y2 receptor. P49146. NPY-Y2 expressing cells, antagonist mode. inhibition, % at 2.7 µM. 140,000 tested, 0.99% active; in the data active means inhibition above about 17%;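 further: 0% = vehicle with agonist challenge and 100% = reference antagonist with challenge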
Measles CPE – protection of cells from measles virus | AID 841 | 140,000 tested, 1.5% active | protection (pct of control), % at 4 µM | Measles virus-infected cells, CPE protection, absorbance; in the data active means protection mostly above about 24%, no sharp cut-off; inactive means mostly below about 26%
NPY Y1 blocker – antagonists of human neuropeptide Y receptor Y1; 200,000 tested, 1% active; inhibition, % at 3.6 µM; P25929; HEK293-CNG Y1 cells, membrane potential fluorescence; NPY at EC95, then isoproterenol;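 active means inhibition above the campaign mean inhibition of all tested compounds plus 3 SD, cut at about 20% in these data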;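 further: 0% = DMSO wells given NPY plus isoproterenol and 100% = isoproterenol alone without NPY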
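Material: Y1- and CNG-channel-expressing HEK293 cells / Probe or stimulus: NPY 25 nM then isoproterenol 1 µM plus Ro 20-1724 25 µM / Doses: 3.6 µM single dose, DMSO 0.4% / Schedule: compound incubation 1 h at room temperature, readout 45 min post-stimulation / Signal: membrane potential fluorescence / Benchmarks: isoproterenol-only wells as full block versus NPY-plus-isoproterenol wells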
MDM2 E3 inh – blocks human Mdm2 ubiquitin ligase activity; Q00987; cell-based MDM2 ubiquitination luciferase reporter, 2 h; 0 = plate control, 100 = twice control, blank-subtracted; signal enhancement, % at 5 µM; 210,000 tested, 0.11% active;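 active means signal enhancement of 30% or more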;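 further: luminescence tracks abundance of the self-degrading MDM2-luciferase fusion protein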
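Material: stable MDM2–luciferase fusion reporter cells / Quantity: 2000 cells/well / Dosing: single 5 µM compound dose, 0.2% final DMSO / Buffer or medium: DMEM / Schedule: 4 h cell settling then 2 h compound exposure, 37 °C / Detection: luminescence with SteadyLite reagent, 15 min at room temperature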
* = called active by the depositor; / = not tested or not shown; + = active, no number.

SMILES	NPY1 pot ag	NPY2 pot ag	NPY-Y2 antag	Measles CPE	NPY Y1 blocker	MDM2 E3 inh
COC(=O)c1ccc(Cn2c(O)c(N=O)c3ccccc32)o1	-10	6	1	66*	1	-12
COc1cccc(C(=O)CSc2nnc(CNc3nc(-c4ccccc4)cs3)n2C)c1	-1	-15	9	52*	0	0
CNC(=S)N(CCc1c(C)[nH]c2ccc(C)cc12)Cc1cccs1	43*	31*	/	/	-9	0
Cc1ccc(-c2[nH]nc(N)c2N=Nc2cccc(Cl)c2C)cc1	46*	17	-3	4	-1	-3
Cc1nn(-c2ccc(F)cc2)c2sc(C(=O)O)cc12	-36	-26	19*	28	23*	-13
CC1CCN(C(=S)c2cn(Cc3ccccc3F)c3ccccc23)CC1	-7	-17	29*	20	45*	-4
COc1ccc(C(=O)COc2ncnc3cc(Cl)ccc23)cc1	-28	-19	/	/	/	-6
CCCCNc1nc(=S)n(-c2ccccc2)c(C)c1C(C)=O	-4	-15	/	/	0	-1
Cc1ccc(/C=C/C(=O)NCCCc2ccccc2)cc1	-51	-34	34*	10	37*	-12
CC(C)(C)NC(=O)c1ccc2nccnc2c1	-2	5	2	52*	-3	-4
CCCCn1nc2cc(C(=O)NCc3ccc(C(F)(F)F)cc3C(F)(F)F)ccc2c1OCC	4	-11	-2	+	7	-3
O=C(NC1CC1)c1cc(-c2ccccn2)nc2ccccc12	-7	-10	3	17	-1	-15
O=C(COC(=O)CCCNC(=O)c1ccc(Cl)cc1)Nc1ccc(Br)cc1	3	15	-2	112*	0	5
COc1ccccc1/C=C/C=N/n1c(-c2ccccn2)n[nH]c1=S	5	-18	/	/	/	-9
CS(=O)(=O)N(CCc1ccccc1)CC(=O)N1CCN(Cc2ccc3c(c2)OCO3)CC1	-14	10	2	35	-3	-7
Cc1nnc(C)n1N1C(=O)c2cccc3cccc(c23)C1=O	2	7	0	49*	4	-5
COc1ccc(C(=O)Nc2ccc(Cl)cc2C(=O)NCc2ccco2)cc1	-77	-42	19*	12	25*	-7
O=C(Cn1ccc(C(F)(F)F)n1)N/N=C/c1ccc(N2CCOCC2)cc1	0	5	/	/	-3	-11
O=C1CC(C(=O)Nc2ccccc2)S/C(=N\NC(=O)c2ccccc2Cl)N1 (stereo unspecified)	-3	-10	/	/	-1	-26
CCOC(=O)c1c(-c2ccccc2)oc2cc(CN(C)C)c(O)c(CN(C)C)c12	-30	-5	3	/	10	/
Cc1ccc2c(c1)N(C(=O)CCC(=O)O)CCO2	-39	-6	1	28*	0	-7
Cc1nc(SCC(=O)NCc2ccco2)c2c3c(sc2n1)CCCC3	-11	-17	24*	23	25*	-10
Cc1cnc(NC(=O)C(C)N2CCN(C)CC2)s1 (stereo unspecified)	13	11	/	/	0	1
CCOC(=O)Nc1cc(C(=O)OC)ccc1C	11	-8	2	33*	-2	-12
Cc1cc(Cl)n2c(nc3cc(F)c(F)cc32)c1C#N	-26	-2	/	/	22*	-47
SMILES	NPY1 pot ag	NPY2 pot ag	NPY-Y2 antag	Measles CPE	NPY Y1 blocker	MDM2 E3 inh
Cc1ccc(OCCCN(C)C)c(Br)c1	-6	-2	3	24	16	-9
O=C1CCN(S(=O)(=O)c2ccccc2)CCN1CCOCc1ccc(Cl)cc1	/	/	/	/	/	7
COc1cccc(-c2nnc3sc(-c4ccccc4)nn23)c1	2	0	7	6	10	/
COc1ccc(-c2cc(C(F)(F)F)nc(N3CCCCCC3)n2)cc1	7	-1	0	24	0	-16
CCOC(=O)/C(=N\Nc1ccc(Br)cc1)N1CC(C)OC(C)C1 (stereo unspecified)	3	-3	/	/	/	/
CCN1CCN(c2ncnc3c2cnn3-c2ccccc2)CC1	-13	4	2	7	-3	-2
c1ccc2c(c1)OCC(c1nnc3sc(-c4ccc5c(c4)OCO5)nn13)O2 (stereo unspecified)	-19	-12	9	4	11	-11
O=C(CN1C(=O)COc2ccccc21)NCCCN1CCc2ccccc2C1	7	-5	2	27*	-1	1
CCC(C)NC(=O)Cn1nc([N+](=O)[O-])c(Cl)c1C (stereo unspecified)	-15	3	-2	19	5	-1
CC1CCCc2sc3nc(N4CCN(CCO)CC4)n4ncnc4c3c21 (stereo unspecified)	-51	-29	25*	18	40*	-16
CCc1noc(C)c1C(=O)N1CC(C)OC(C)C1 (stereo unspecified)	78*	96*	-1	23	-10	-13
Cn1c(N)c(C(=O)COC(=O)CCCc2c[nH]c3ccccc23)c(=O)n(C)c1=O	-45	-29	20*	6	30*	13
O=C(/C=C/c1ccco1)Nc1ccccc1C(=O)Nc1cccc(C(=O)O)c1	48*	43*	/	/	/	-18
S=c1nn[nH]n1C12CC3CC(CC(C3)C1)C2	5	4	3	34*	4	-6
CN(C)S(=O)(=O)c1ccc(S(=O)(=O)N2CCN(CCC#N)CC2)cc1	12	12	1	15	0	-10
CCC(C)C(NC(=O)c1ccccc1NC(=O)c1ccc(OC)cc1)C(=O)NCc1ccco1 (stereo unspecified)	11	0	2	14	4	-19
CCCOc1ccccc1C1CC(=O)NC2=C1C(=O)CCC2 (stereo unspecified)	23	8	4	8	-3	-17
COc1ccc(CCNC(=O)C(=O)N2CCCCC2)cc1OC	-9	-6	1	21	1	/
Clc1ccc(CN(Cc2ccc(Cl)cc2)c2nn[nH]n2)cc1	-30	-26	/	/	31*	0
CCOC(=O)c1ccc(NC(=O)CCC(CC)C(=O)O)cc1 (stereo unspecified)	3	15	2	2	0	-19
COc1ccc(OC)c(-n2c(=S)[nH]c3c(sc(=S)n3-c3ccccc3)c2=O)c1	-11	10	/	/	6	-1
Clc1cccc(Cl)c1Cn1cnc2c(N3CCCCCC3)ncnc21	-11	4	7	33*	5	/
COc1cccc(C(=O)NCc2cn3ccsc3n2)c1	72*	98*	-1	10	-10	-6
O=C(Cn1cnc2c(nnn2-c2ccccc2)c1=O)N1CCCc2ccccc21	7	14	3	53*	1	-22
